# High-throughput results deposited in PubChem BioAssay by several laboratories.
# Compounds with a hit are over-represented: about 0.72% of the library has one in this group of screens.
# GSK3A inh = blocks human GSK-3 alpha kinase; AID 2650; inhibition, % at 10 µM; actives 0.1% (n = 320,000); P49840; ADP-Glo luminescence, 60 min;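 active = more than half of replicates show inhibition above 20%; inconclusive = some but at most half of replicates above 20% inhibition; inactive = no replicate shows inhibition above 20%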;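 also: GST-tagged GSK-3 alpha with peptide substrate and 25 µM ATP; 0% = DMSO neutral wells and 100% = GW8510 positive control wells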
# Target sequence (P49840 whole entry, looked up): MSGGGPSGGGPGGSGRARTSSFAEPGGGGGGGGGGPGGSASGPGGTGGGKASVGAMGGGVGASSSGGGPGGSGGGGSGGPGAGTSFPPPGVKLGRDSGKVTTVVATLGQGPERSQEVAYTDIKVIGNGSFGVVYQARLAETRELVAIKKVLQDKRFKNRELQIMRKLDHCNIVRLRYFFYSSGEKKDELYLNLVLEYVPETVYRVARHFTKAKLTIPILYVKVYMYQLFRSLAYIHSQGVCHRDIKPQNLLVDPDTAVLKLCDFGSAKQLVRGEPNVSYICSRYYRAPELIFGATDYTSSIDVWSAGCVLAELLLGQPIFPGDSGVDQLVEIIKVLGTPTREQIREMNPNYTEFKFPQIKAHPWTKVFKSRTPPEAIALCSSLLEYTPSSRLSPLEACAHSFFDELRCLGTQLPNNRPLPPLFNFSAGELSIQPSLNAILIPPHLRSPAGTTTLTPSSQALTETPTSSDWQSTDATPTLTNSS
# AI-2 QS modul = Vibrio harveyi AI-2 quorum sensing modulation; Vibrio harveyi JMH597 AI-2 luminescence/OD600 ratio, 9 h; active compounds read low; strain lacks LuxN and CqsS sensors; 0 = neutral-control median; activity change, % at 7.5 µM; actives 0.4% (n = 300,000); AID 2094; in the data active = activity change below about -75%, passing the limit was not always enough; inconclusive = no clear call, values can overlap the other calls;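 also: luminescence divided by OD600 gain over 9 h not by final OD600 alone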
# PolyA inh = inhibitors of polyadenylation in S. cerevisiae; S. cerevisiae SKY197-pL101 polyadenylation reporter, beta-gal luminescence; efflux-impaired pdr1/pdr3 knockout yeast; score 100 = 6 SD above DMSO; activity score, % at 12 µM; AID 1875; actives 0.02% (n = 300,000);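 active = lowest replicate activity score at least 50, where 100 means six control SD above control mean; inconclusive = lowest score under 50 but half or more replicates reach 50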;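 also: yeast exposed to compound for 9 h at 30 °C; higher score means more reporter readthrough which indicates perturbed polyadenylation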
# STK33 kinase inh = inhibitors of human STK33 kinase; Q9BYT3; purified STK33, MBP phosphorylation, ADP-Glo luminescence; actives 0.073% (n = 320,000); inhibition, % at 10 µM;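 active = inhibition at or above 25%, using the most active replicate where run in duplicate; inactive = inhibition below 25%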
# GSK3B inh = inhibitors of human GSK3beta kinase | AID 2097 | actives 0.038% (n = 300,000) | activity score (negative = inhibition), % at 10 µM | GST-GSK3beta kinase, ADP-Glo luminescence, 60 min; active compounds read low;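 active = more than half of replicate wells score below -50%, meaning over 50% inhibition versus plate controls; inconclusive = some replicates but at most half score below -50%; inactive = no replicate scores below -50%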;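 also: 0% = median DMSO wells and -100% = median GW8510 positive control wells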
#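 Assay system: GST-fused GSK3beta enzyme, cell-free / Medium: Tris pH 7.5 buffer with MgCl2, DTT, BSA, heparin / Also added: peptide substrate plus 25 µM ATP (final) / Compound: 10 µM single point / Timing: kinase reaction with compound 60 min at room temperature / Detection: ADP-Glo luminescence / Benchmarks: DMSO neutral wells and GW8510 at 20 µM as positive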
# CR mimetic SO = yeast age-related superoxide inhibition as caloric restriction mimetic | S. cerevisiae aged cells, superoxide DHE fluorescence; active compounds read low | superoxide response (% of plate mean), % at 10 µM | actives 0.18% (n = 330,000);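 active = superoxide response under a set limit, about three screen SD below normal, cut at about 65% in these data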;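 also: yeast aged for seven days with compound at 30 °C before DHE staining; 100% = average MFI of all compound-treated wells on the plate with controls excluded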
# JMH597 growth rt = retest: blocks Vibrio harveyi JMH597 growth; shares compounds with AI-2 QS modul; OD600 absorbance, 9 h; lacks LuxN and CqsS sensors; growth inhibition, % at 7.5 µM; actives 1% (n = 750); AID 2726;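 active = every replicate shows growth inhibition above 50%; inconclusive = at least half, but not all, replicates pass that cutoff; inactive = fewer than half of replicates pass it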
# BB721 lum counter = retest counter-screen: luminescence loss in constitutive-on quorum sensing strain BB721; shares compounds with AI-2 QS modul; Vibrio harveyi BB721 luminescence, 9 h; inhibition, % at 7.5 µM; actives 95% (n = 750); AID 2727;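 active = inhibition above about 80% in every replicate, not just on average, limit read from the data; inconclusive = at least half of replicates past the limit, but not all; inactive = fewer than half of replicates past the limit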
# BB721 growth = retest: inhibitors of Vibrio harveyi BB721 growth; shares compounds with AI-2 QS modul; OD600 absorbance, 9 h; growth inhibition, % at 7.5 µM; actives 3% (n = 750); AID 2728;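 active = every replicate shows growth inhibition above 50%; inconclusive = at least half but not all replicates above 50% inhibition; inactive = under half of replicates above 50% inhibition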
# AI-2 QS JMH597 = Vibrio harveyi AI-2 signaling luminescence modulation – JMH597 strain, confirmation | AID 2736 | Vibrio harveyi JMH597 AI-2 quorum sensing luminescence, 9 h; luxN and CqsS knockout, AI-2 only | actives 97% (n = 750) | inhibition, % at 7.5 µM | shares compounds with AI-2 QS modul;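 active = every replicate shows more than 75% inhibition of signal versus neutral control wells; inconclusive = half to three quarters of replicates exceed 75% inhibition; inactive = fewer than half of replicates exceed 75% inhibition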
# * = called active by the depositor; ? = inconclusive; . = no result shown.
SMILES,GSK3A inh,AI-2 QS modul,PolyA inh,STK33 kinase inh,GSK3B inh,CR mimetic SO,JMH597 growth rt,BB721 lum counter,BB721 growth,AI-2 QS JMH597
COc1ccc(CNC(=O)NC2CCCCC2)cc1,-1,-87*,-17,-1,10,95,12,92*,13,95*
O=C(O)CCCC(=O)N1N=C(c2ccccc2)CC1c1cccs1 (stereo not given),-1,14,-11,0,1,107,.,.,.,.
c1ccc(SCc2cc(-c3ccccc3)no2)cc1,-1,-92*,-4,-6,1,97,14,99*,-15,99*
CC(C)Oc1ccc(C(=O)OCC(=O)c2ccc[nH]2)cc1,-4,.,.,0,.,85,.,.,.,.
COc1ccc(/C=C2/C(=O)OCc3cc(OC)c(OC)cc32)cc1,1,2,-37,4,1,90,.,.,.,.
Cc1nnc(SCC(=O)NC2CCCCC2)n1N,.,.,.,.,.,89,.,.,.,.
Nc1nc(Nc2cccc(F)c2)nc(N2CCOCC2)c1[N+](=O)[O-],24,-5,27,5,-19,88,.,.,.,.
COc1cccc(OCc2nc(-c3cccc([N+](=O)[O-])c3)no2)c1,4,-83*,-17,0,3,105,14,86*,-21,93*
NC(=O)c1cc[n+](CC(=O)NC(=O)Nc2ccccc2)cc1,7,.,.,2,.,101,.,.,.,.
Oc1ccc(-n2nnnc2SCc2ccccc2Br)cc1,0,?,-5,-13,1,94,12,81*,1,87*
Oc1oc(-c2ccccc2)nc1C=NCc1ccccc1,5,?,-1,-1,-1,106,14,93*,22,95*
CCc1ccc(C(C)NC(=S)NC2CCCCC2)cc1 (stereo not given),-2,5,1,1,-3,102,.,.,.,.
N/C(=N\OC(=O)CCc1ccccc1)c1ccccc1Cl,-1,-85*,-13,-1,0,117,9,92*,4,92*
Cc1nc2ccccc2cc1OCc1ccccc1,-1,-81*,-46,0,-5,94,24,93*,?,96*
Cc1nc(OCc2ccccc2)c2ccccc2n1,4,10,0,-1,0,88,.,.,.,.
COc1cccc(/C=C2/Sc3ccc(C(=O)NCCN4CCCC4)cc3NC2=O)c1,1,7,5,1,-67*,107,.,.,.,.
COc1cc(CCNc2ccc3nnc(-c4ccccc4)n3n2)cc(OC)c1OC,14,38,0,2,-3,87,.,.,.,.
COc1ccc(CNC(=O)Nc2ccc(C)cc2)cc1,4,-79*,29,1,1,91,0,88*,-14,92*
Cc1ccc(NC(=O)CN(C)C(=O)C(C)N2CCN(Cc3ccccc3C)CC2)cc1 (stereo not given),-2,.,.,0,.,107,.,.,.,.
CCc1ccc(CN(C)C(=O)c2cc(COc3cccc4cnccc34)on2)cc1,0,-60,17,0,-1,116,.,.,.,.
CCN1/C(=C/C=C/c2sc3ccccc3[n+]2CC)Sc2ccccc21,31,-29,93*,3,3,98,.,.,.,.
CN(C)S(=O)(=O)c1ccc(C(=O)OCCc2ccccc2)cc1,-1,-92*,3,-2,-1,97,3,96*,18,98*
Cc1ccc(CNC(=O)CCc2ccccc2)cc1,-2,-81*,7,-1,3,91,18,93*,18,94*
O=C(NCCc1cccc(F)c1)/C(=C/c1cccnc1)NC(=O)c1ccccc1,0,2,4,0,2,89,.,.,.,.
CC(C)=CCOc1c2ccoc2cc2oc(=O)ccc12,-2,7,54*,-1,-4,96,.,.,.,.
SMILES,GSK3A inh,AI-2 QS modul,PolyA inh,STK33 kinase inh,GSK3B inh,CR mimetic SO,JMH597 growth rt,BB721 lum counter,BB721 growth,AI-2 QS JMH597
O=C(Cn1nnc2ccccc21)Nc1ccc([N+](=O)[O-])cc1,0,-92*,5,-1,-4,96,-21,99*,-35,99*
CCCCC(=O)NC(=O)NC(c1ccccc1)c1ccccc1,-3,12,-14,-2,-3,102,.,.,.,.
COc1ccc2c(C)cc(SCC(=O)NC3CCCC3)nc2c1,-1,.,.,-1,.,97,.,.,.,.
O=C(O)c1ccc(N/N=C/C=C/c2ccccc2)cc1,0,-84*,9,1,0,96,16,98*,63*,98*
COc1cccc(OCc2nc(-c3ccc(Br)o3)no2)c1,-5,-83*,3,0,1,102,39,96*,-1,97*
CC1CCCN(C(=O)CCNS(=O)(=O)c2ccc3c(c2)c(=O)n(C)c(=O)n3C)C1 (stereo not given),1,10,4,0,0,95,.,.,.,.
CC(C)CCNC(=O)CN1C(=O)NC(c2ccccc2)(c2ccccc2)C1=O,5,-92*,7,2,0,109,7,90*,8,95*
CCOC(=O)/C(C#N)=N/Nc1ccccc1C#N,-4,17,0,-1,1,114,.,.,.,.
COc1c(C)oc2cc(O)ccc2c1=O,6,11,7,4,-1,99,.,.,.,.
Cc1cccc(NC(=O)CCN2C(=O)c3ccccc3C2=O)c1,-1,?,-10,-1,2,99,-5,88*,1,92*
CC1(c2ccccc2)NC(=O)N(CC(=O)NCCC2=CCCCC2)C1=O (stereo not given),0,-90*,20,0,4,92,4,91*,-1,95*
